pIC50: −log10 of the molar value.
How the values were obtained:
[1] = system: Human alphaherpesvirus 1; experiment: Antiviral activity against Herpes simplex virus-1 F VR 733 infected in African green monkey Vero cells assessed as inhibition of virus-induced cytopathic effect; format: functional; conditions: Human alphaherpesvirus 1, Strain F ATCC VR 733, Vero
Method in brief: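 Vero cells (2.5 × 10^4/well) were seeded for 24 h, then the medium was removed. Cells were infected with HSV-1 at 100 TCID50 for 2 h, then given graded compound concentrations. Incubation continued until control CPE reached 4+. Runs were in triplicate, repeated at least three times. IC50 is the minimal concentration inhibiting 50% of CPE, by Reed and Muench.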

[2] = Cytotoxicity against African green monkey Vero cells assessed as growth inhibition after 48 hrs; format: cell-based; conditions: chlorocebus sabaeus, read-out: TC50
Method in brief: (§1)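 Vero or MDCK cells (2.5 × 10^4/well) were seeded for 24 h, then exposed to graded compound concentrations. After 48 h at 37 °C and 5% CO2, cytotoxicity was scored by CPE. TC50 was calculated by Reed and Muench analysis.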

[3] = Selectivity index, ratio of TC50 for African green monkey Vero cells to IC50 for Herpes simplex virus-1 F VR 733 infected in African green monkey Vero cells; format: toxicity; conditions: read-out: Selectivity Index
Method in brief: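 Vero cells (2.5 × 10^4/well) seeded 24 h, medium removed, infected with HSV-1 at 100 TCID50 for 2 h, then graded compound concentrations added until control CPE reached 4+. IC50 = minimal concentration inhibiting 50% CPE (Reed and Muench); triplicate, at least three separate experiments. […] SI = TC50/IC50.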

[4] = system: Influenza A virus; experiment: Antiviral activity against Influenza A virus A/95-359 infected in MDCK cells assessed as inhibition of virus-induced cytopathic effect; format: functional, cell-based; conditions: A/95-359, MDCK
Method in brief: (§2)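 MDCK cells (2.5 × 10^4/well) seeded 24 h, PBS-washed, infected with influenza A/95-359 at 100 TCID50 for 2 h, then exposed to graded compound concentrations until control CPE reached 4+. IC50 = minimal concentration inhibiting 50% of CPE (Reed and Muench); triplicate, at least three separate experiments. […] SI = TC50/IC50.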

[5] = Cytotoxicity against MDCK cells assessed as growth inhibition after 48 hrs; format: cell-based, Canis lupus familiaris; conditions: dog, read-out: TC50; method in brief: as §1
[6] = Selectivity index, ratio of TC50 for MDCK cells to IC50 for Influenza A virus (A/95-359) infected in MDCK cells; format: toxicity, cell-based; conditions: dog, read-out: Selectivity Index; method in brief: as §2
[7] = system: Coxsackievirus B3; experiment: Antiviral activity against Coxsackievirus B3 infected in African green monkey Vero cells assessed as inhibition of virus-induced cytopathic effect; format: functional; conditions: Enterovirus B
Method in brief: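 Vero monolayers were infected with Cox B3 at 100 TCID50 and allowed 2 h adsorption at 37 °C. They were then washed with PBS and kept at 37 °C in MEM with 2% FBS, with or without graded concentrations of test compounds. Read-out was CPE.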

[8] = Selectivity index, ratio of TC50 for African green monkey Vero cells to IC50 for Coxsackievirus B3 infected in African green monkey Vero cells; format: toxicity; conditions: read-out: Selectivity Index
Method in brief: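 Vero monolayers infected with 100 TCID50 Coxsackie B3 virus, 2 h adsorption at 37 °C, PBS-washed, then held in MEM plus 2% FBS at 37 °C with graded compound concentrations. […] SI = TC50/IC50.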

| SMILES | pIC50 [1] | CC50 at 48 h [2] [µM] | selectivity ratio [3] | pIC50 [4] | CC50 at 48 h [5] [µM] | selectivity ratio [6] | pIC50 [7] | selectivity ratio [8] |
| --- | --- | --- | --- | --- | --- | --- | --- | --- |
| C[C@H](CCC(=O)C(C)(C)O)[C@H]1CC[C@@]2(C(=O)O)[C@@H]3CCC4=C(CC[C@@H](O)C4(C)C)C[C@H]3CC[C@]12C | 5.43 | 16 | 4.3 | 5.68 | 6.4 | 3 | 5.68 | 7.6 |
| C[C@H](CC[C@H](O)C(C)(C)O)[C@H]1CC[C@@]2(C(=O)O)[C@@H]3CC[C@@H]4C(=CC[C@@H](O)C4(C)C)C[C@H]3CC[C@]12C | ≤ 4.48 |  |  | 4.59 | > 100 | > 3.9 | ≤ 4.48 |  |
| C[C@H](CCC(=O)C(C)(C)O)[C@H]1CC[C@@]2(C(=O)O)[C@@H]3CCC4=C(CC[C@@H](O[C@@H]5O[C@H](CO)[C@@H](O)[C@H](O)[C@H]5O)C4(C)C)C[C@H]3CC[C@]12C | 4.95 | 23.1 | 2.1 | < 4.95 | 33.3 |  | 4.95 | 2.1 |
| CC(=O)OC[C@H]1O[C@@H](O[C@@H]2CCC3=C(CC[C@@H]4[C@H](CC[C@]5(C)[C@@H]([C@H](C)CC[C@H](O[C@@H]6OC[C@H](O)[C@H](O)[C@H]6O)C(C)(C)O)CC[C@@]45C(=O)O)C3)C2(C)C)[C@H](O)[C@@H](O)[C@@H]1O | ≤ 4.48 |  |  | < 4.48 |  |  | ≤ 4.48 |  |
| C[C@H](CC[C@H](O[C@H]1O[C@@H](CO)[C@H](O)[C@@H](O)[C@@H]1O)C(C)(C)O)[C@H]1CC[C@@]2(C(=O)O)C3=C(CC[C@]12C)[C@@]1(C)CC[C@@H](O[C@@H]2O[C@H](CO)[C@@H](O)[C@H](O)[C@H]2O)C(C)(C)[C@@H]1CC3 | ≤ 4.48 |  |  | < 4.48 |  |  | ≤ 4.48 |  |
| C[C@H]1[C@H](C)CC[C@@]23CC[C@]4(C)[C@](OC2=O)([C@H](O)C[C@@H]2[C@@]5(C)C[C@@H](O)[C@@H](O)C(CO)(CO)[C@@H]5CC[C@]24C)[C@H]13 | ≤ 4.48 |  |  | < 4.48 |  |  | ≤ 4.48 |  |
| C[C@H]1[C@H](C)CC[C@@]23CC[C@@]4(C)[C@@]5(C)[C@H](C[C@@H](O)[C@]4(OC2=O)[C@H]13)[C@@]1(C)C[C@@H](O)[C@@H](O)[C@](C)(CO)[C@@H]1C[C@@H]5O | ≤ 4.48 |  |  | < 4.48 |  |  | ≤ 4.48 |  |
| C[C@H](CC[C@H](O[C@@H]1O[C@H](CO)[C@@H](O)[C@H](O)[C@H]1O)C(C)(C)O)[C@H]1CC[C@@]2(C(=O)O)C3=C(CC[C@]12C)[C@@]1(C)CC[C@@H](O)C(C)(C)[C@@H]1CC3 | 4.64 | 57.7 | 2.5 | < 4.48 |  |  | ≤ 4.48 |  |
| C[C@H](CC[C@H](O[C@@H]1OC[C@H](O)[C@H](O)[C@H]1O)C(C)(C)O)[C@H]1CC[C@@]2(C(=O)O)[C@@H]3CC[C@H]4C(=CC[C@@H](O[C@@H]5O[C@H](CO)[C@@H](O)[C@H](O)[C@H]5O)C4(C)C)C[C@H]3CC[C@]12C | ≤ 4.48 |  |  | < 4.48 |  |  | ≤ 4.48 |  |
| Nc1nc2c(ncn2COCCO)c(=O)[nH]1 [ACYCLOVIR] | 6.39 | > 100 | > 244 |  |  |  |  |  |
| CCOC(=O)C1=C[C@@H](OC(CC)CC)[C@H](NC(C)=O)[C@@H](N)C1 [OSELTAMIVIR] |  |  |  | 5.77 |  | 741 |  |  |
| Cc1cc(CCCOc2c(C)cc(-c3noc(C(F)(F)F)n3)cc2C)on1 [PLECONARIL] |  | 15.4 |  |  |  |  | 9.00 | 15400 |
| NC(=O)c1ncn([C@@H]2O[C@H](CO)[C@@H](O)[C@H]2O)n1 [RIBAVIRIN] |  |  |  | 5.89 | 1160 | 895 | 3.53 | 6.8 |

Reference: ChEMBL document CHEMBL3994572, “Antiviral Triterpenes from the Twigs and Leaves of Lyonia ovalifolia” (J Nat Prod, 2016)
